Assay results taken from ChEMBL document CHEMBL4038305, “Benzoxaborole Antimalarial Agents. Part 5. Lead Optimization of Novel Amide Pyrazinyloxy Benzoxaboroles and Identification of a Preclinical Candidate” (J Med Chem, 2017).
Calls of active or inactive are those of the source. The rule behind the calls is not given here.

What was measured:
Plasmodium falciparum [1] = assay: Antimalarial activity against Plasmodium falciparum 3D7 0087/N9 infected in NOD/SCID IL2R gamma null mouse assessed as decrease in parasitemia at 0.3 to 75 mg/kg up to 7 days post infection; type: functional, organism-based
Procedure, shortened: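 Human-erythrocyte-engrafted NODscidIL2Rγnull mice carrying P. falciparum Pf3D70087/N9 in peripheral blood; compound given orally once daily for four consecutive days.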

Plasmodium falciparum [2] = assay: Antimalarial activity against Plasmodium falciparum NF54 infected in human erythrocytes assessed as reduction in [3H]-hypoxanthine incorporation preincubated for 24 hrs followed by [3H]-hypoxanthine addition measured after 24 hrs by scintillation counting method; type: functional, cell-based
Plasmodium falciparum [3] = assay: Antimalarial activity against Plasmodium falciparum TM90C2A infected in human erythrocytes assessed as reduction in [3H]-hypoxanthine incorporation preincubated for 24 hrs followed by [3H]-hypoxanthine addition measured after 24 hrs by scintillation counting method; type: functional, cell-based
Salmonella typhimurium = assay: Genotoxicity in Salmonella typhimurium TA98 assessed as number of revertants per plate at 5 ug/plate in absence of rat liver S9 fraction by Ames test (reference value: 14 +/- 6); type: toxicity; conditions: salmonella enterica subsp. enterica serovar typhimurium

Q: `Cc1c(Oc2cnc(C(=O)N3CC(C)(O)C3)cn2)ccc2c1B(O)OC2` was tested. Which Activity (Plasmodium falciparum [1]) did it give?
A: Active

Q: And the IC50 (Plasmodium falciparum [2])?
A: 36 nM

Q: And the IC50 (Plasmodium falciparum [3])?
A: 64 nM

Q: What about the Activity (Salmonella typhimurium) of the same compound?
A: 12
